Calls of active or inactive are those of the source. The rule behind the calls is not given here.
Experiments:
[1] = tested on: Solanum lycopersicum; test: Induction of resistance to Botrytis cinerea-induced Solanum lycopersicum (tomato) fruit Solanum lycopersicum cv. No. 4 Zhongshu gray mold disease assessed as induction of defensive enzyme polyphenoloxidase activity at 1 mM preharvest treatment measured after 3 days relative to control; format: functional, organism-based
How it was run: (§1)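 Plants received 1 mM L-arginine (5 mL) injected near the root, with a water control. Fruit mesocarp was extracted in phosphate pH 6.8 (PAL, PPO) or acetate pH 5 (CHI, GLU) buffer. Readouts: PAL, L-phenylalanine in borate pH 8.8, 30 °C 1 h, A290. PPO, 0.1 M catechol, ΔA420 over 3 min. CHI, colloidal chitin at 40 °C then snailase, A585. GLU, 0.4% laminarin at 37 °C 1 h, DNS, A500. Three replicates.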

[2] = tested on: Botrytis cinerea; test: Induction of resistance to Botryotinia fuckeliana-induced tomato fruit Solanum lycopersicum cv. No. 4 Zhongshu gray mold disease assessed as disease incidence at 0.5 mM injected near root area measured after 3 days relative to control; format: functional
How it was run: (§2)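 Plants received 5 mL of L-arginine (0.5, 1 or 5 mM) by injection at a cut near the root area, with distilled water as control; 30 plants per treatment. Green mature fruit were picked 0–12 days after treatment. Fruit were ethanol-sterilised and wounded at three equator sites, each receiving 10 μL of 2 × 10^5 conidia/mL. Fruit were kept at 25 °C, 90–95% RH. Incidence and lesion area (3.14 × (d/2)²) were scored at 4 days; three replicates.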

[3] = tested on: Solanum lycopersicum; test: Induction of resistance to Botrytis cinerea-induced Solanum lycopersicum (tomato) fruit Solanum lycopersicum cv. No. 4 Zhongshu gray mold disease assessed as induction of defensive enzyme beta-1,3-glucanase activity at 1 mM preharvest treatment measured after 3 days relative to control; format: functional; how it was run: as §1
[4] = tested on: Botrytis cinerea; test: Induction of resistance to Botryotinia fuckeliana-induced tomato fruit Solanum lycopersicum cv. No. 4 Zhongshu gray mold disease assessed as disease incidence at 0.5 mM injected near root area measured after 6 days relative to control; format: functional; how it was run: as §2
[5] = tested on: Solanum lycopersicum; test: Induction of resistance to Botrytis cinerea-induced Solanum lycopersicum (tomato) fruit Solanum lycopersicum cv. No. 4 Zhongshu gray mold disease assessed as induction of defensive enzyme beta-1,3-glucanase activity at 1 mM preharvest treatment measured after 9 days relative to control; format: functional; how it was run: as §1
[6] = tested on: Solanum lycopersicum; test: Induction of resistance to Botrytis cinerea-induced Solanum lycopersicum (tomato) fruit Solanum lycopersicum cv. No. 4 Zhongshu gray mold disease assessed as induction of defensive enzyme chitinase activity at 1 mM preharvest treatment measured after 3 days relative to control; format: functional; how it was run: as §1
[7] = tested on: Botrytis cinerea; test: Induction of resistance to Botryotinia fuckeliana-induced tomato fruit Solanum lycopersicum cv. No. 4 Zhongshu gray mold disease assessed as inhibition of lession area at 1 mM injected near root area measured after 3 days relative to control; format: functional; details: 72 h; how it was run: as §2
[8] = tested on: Botrytis cinerea; test: Induction of resistance to Botryotinia fuckeliana-induced tomato fruit Solanum lycopersicum cv. No. 4 Zhongshu gray mold disease assessed as disease incidence at 5 mM injected near root area measured after 12 days relative to control; format: functional, organism-based; how it was run: as §2
[9] = tested on: Botrytis cinerea; test: Induction of resistance to Botryotinia fuckeliana-induced tomato fruit Solanum lycopersicum cv. No. 4 Zhongshu gray mold disease assessed as disease incidence at 5 mM injected near root area measured after 6 days relative to control; format: functional; how it was run: as §2
[10] = tested on: Solanum lycopersicum; test: Induction of resistance to Botrytis cinerea-induced Solanum lycopersicum (tomato) fruit Solanum lycopersicum cv. No. 4 Zhongshu gray mold disease assessed as induction of total phenolics content at 1 mM preharvest treatment measured after 3 days relative to control; format: functional
How it was run: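 Plants received 1 mM L-arginine (5 mL) injected near the root, with a water control. A685 was calibrated against […] and expressed as catechin equivalents (mg/100 g FW). Mean of three replicates.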

[11] = tested on: Solanum lycopersicum; test: Induction of resistance to Botrytis cinerea-induced Solanum lycopersicum (tomato) fruit Solanum lycopersicum cv. No. 4 Zhongshu gray mold disease assessed as increase in NO content at 1 mM preharvest treatment measured after 3 days relative to control; format: functional, organism-based
How it was run: (§3)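 Plants received 1 mM L-arginine (5 mL) injected near the root, with a water control. Frozen fruit mesocarp was extracted in HEPES-KOH pH 7.6 buffer. For NO, extract was pretreated with catalase and SOD, oxyhemoglobin was added, and A550 was read at 37 °C against a buffer blank; results are given as μmol/g FW. NOS was measured by the hemoglobin assay on cytosolic/microsomal fractions. Three replicates.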

[12] = tested on: Botrytis cinerea; test: Induction of resistance to Botryotinia fuckeliana-induced tomato fruit Solanum lycopersicum cv. No. 4 Zhongshu gray mold disease assessed as disease incidence at 1 mM injected near root area measured after 3 days relative to control; format: functional; how it was run: as §2
[13] = tested on: Botrytis cinerea; test: Induction of resistance to Botryotinia fuckeliana-induced tomato fruit Solanum lycopersicum cv. No. 4 Zhongshu gray mold disease assessed as disease incidence at 0.5 mM injected near root area measured after 12 days relative to control; format: functional, organism-based; how it was run: as §2
[14] = tested on: Solanum lycopersicum; test: Induction of resistance to Botrytis cinerea-induced Solanum lycopersicum (tomato) fruit Solanum lycopersicum cv. No. 4 Zhongshu gray mold disease assessed as increase in NOS activity at 1 mM preharvest treatment measured after 3 days relative to control; format: functional, organism-based; how it was run: as §3
[15] = tested on: Botrytis cinerea; test: Induction of resistance to Botryotinia fuckeliana-induced tomato fruit Solanum lycopersicum cv. No. 4 Zhongshu gray mold disease assessed as disease incidence at 1 mM injected near root area measured after 12 days relative to control; format: functional, organism-based; how it was run: as §2
[16] = tested on: Solanum lycopersicum; test: Induction of resistance to Botrytis cinerea-induced Solanum lycopersicum (tomato) fruit Solanum lycopersicum cv. No. 4 Zhongshu gray mold disease assessed as induction of defensive enzyme phenylalanine ammonialyase activity at 1 mM preharvest treatment measured after 9 days relative to control; format: functional, organism-based; how it was run: as §1
[17] = tested on: Botrytis cinerea; test: Induction of resistance to Botryotinia fuckeliana-induced tomato fruit Solanum lycopersicum cv. No. 4 Zhongshu gray mold disease assessed as disease incidence at 1 mM injected near root area measured after 6 days relative to control; format: functional; how it was run: as §2
[18] = tested on: Botrytis cinerea; test: Induction of resistance to Botryotinia fuckeliana-induced tomato fruit Solanum lycopersicum cv. No. 4 Zhongshu gray mold disease assessed as inhibition of lession area at 1 mM injected near root area measured after 6 days relative to control; format: functional; details: 144 h; how it was run: as §2
[19] = tested on: Botrytis cinerea; test: Effect on mycelial growth of Botryotinia fuckeliana relative to control; format: functional, organism-based
How it was run: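 Mycelial growth on PDA containing 1 mM L-arginine in the molten agar. A 7 mm B. cinerea disk was placed at the centre of a 90 mm dish and incubated at 25 °C. Colony diameter was read at 2, 3 and 4 days. Inhibition (%) = (control diameter − treated diameter)/(control diameter − 7 mm) × 100. Triplicate plates; the experiment was run twice.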

[20] = tested on: Botrytis cinerea; test: Induction of resistance to Botryotinia fuckeliana-induced tomato fruit Solanum lycopersicum cv. No. 4 Zhongshu gray mold disease assessed as disease incidence at 5 mM injected near root area measured after 3 days relative to control; format: functional; how it was run: as §2
[21] = tested on: Botrytis cinerea; test: Induction of resistance to Botryotinia fuckeliana-induced tomato fruit Solanum lycopersicum cv. No. 4 Zhongshu gray mold disease assessed as inhibition of lession area at 1 mM injected near root area measured after 9 days relative to control; format: functional; details: 216 h; how it was run: as §2
[22] = tested on: Solanum lycopersicum; test: Induction of resistance to Botrytis cinerea-induced Solanum lycopersicum (tomato) fruit Solanum lycopersicum cv. No. 4 Zhongshu gray mold disease assessed as induction of defensive enzyme beta-1,3-glucanase activity at 1 mM preharvest treatment measured after 6 days relative to control; format: functional; how it was run: as §1
[23] = tested on: Botrytis cinerea; test: Induction of resistance to Botryotinia fuckeliana-induced tomato fruit Solanum lycopersicum cv. No. 4 Zhongshu gray mold disease assessed as inhibition of lession area at 1 mM injected near root area measured after 12 days relative to control; format: functional; details: 288 h; how it was run: as §2

N=C(N)NCCC[C@H](N)C(=O)O [ARGININE]
Activity [1]: Active
Activity [2]: 29%
fold change (FC) [3]: 1.6
Activity [4]: 31%
fold change (FC) [5]: 3.1
fold change (FC) [6]: 1.9
inhibition in vivo at 1000 µM [7]: 86%
Activity [8]: Active
Activity [9]: 38%
fold change (FC) [10]: 1.17
Activity [11]: Active
Activity [12]: 16%
Activity [13]: Active
Activity [14]: Active
Activity [15]: Active
Activity [16]: Active
Activity [17]: 18%
inhibition in vivo at 1000 µM [18]: 90%
Activity [19]: inactive
Activity [20]: 37%
inhibition in vivo at 1000 µM [21]: 90%
fold change (FC) [22]: 1.4
inhibition in vivo at 1000 µM [23]: 85%
